Measurements from different studies.
Lines come from different studies, so protocols differ.
PLG trypsin-like site: Plasminogen, trypsin-like site (PLG, Homo sapiens, UniProt P00747)
OPRD1: Delta-type opioid receptor (OPRD1, Homo sapiens, UniProt P41143)
gag-pol reverse transcriptase: Gag-Pol polyprotein, reverse transcriptase (gag-pol, Human immunodeficiency virus 1, UniProt P03366)
ADRA2A: Alpha-2A adrenergic receptor (ADRA2A, Homo sapiens, UniProt P08913)

| SMILES | target | assay | conditions | measurement | result |
| --- | --- | --- | --- | --- | --- |
| CC(=O)Nc1ccc(O)cc1 | NAD(P)H dehydrogenase [quinone] 1 (NQO1, Homo sapiens, UniProt P15559) | enzyme activity, inhibitor, absorbance |  | Ki | > 1000 µM |
| CC(C)(C)[C@H](NC(=O)[C@H](CCONC(=N)N)NC(=O)Cc1ccc(CN)cc1)C(=O)N[C@@H](CCONC(=N)N)C(=O)NCc1ccc(C(=N)N)cc1 | PLG trypsin-like site | enzyme activity, inhibitor | pH 8 | Ki | 19 µM |
| CCCC[C@H](CNCc1ccccc1)N1CCN(CC2CCCCCC2)[C@H](Cc2ccc(O)cc2)C1 | OPRD1 | cell-free assay |  | IC50 | > 10 µM |
| CC[C@H](C)[C@H](NC(=O)[C@H](Cc1ccccc1)NC(=O)[C@H](CC(=O)O)NC(=O)[C@H](CCCNC(=N)N)NC(=O)[C@@H](NC(=O)[C@H](C)NC(=O)[C@H](CC(C)C)NC(=O)[C@H](CC(N)=O)NC(=O)[C@H](CC(=O)O)NC(=O)[C@H](CC(C)C)NC(=O)[C@@H](NC(=O)[C@@H](NC(=O)[C@H](CO)NC(=O)[C@H](CCSC)NC(=O)[C@H](CCC(=O)O)NC(=O)[C@H](CC(=O)O)NC(=O)[C@H](CO)NC(=O)[C@H](Cc1ccccc1)NC(=O)[C@H](CO)NC(=O)CNC(=O)[C@H](CC(=O)O)NC(=O)[C@H](C)NC(=O)[C@@H](N)Cc1c[nH]cn1)[C@@H](C)O)[C@@H](C)CC)[C@@H](C)O)C(=O)N[C@@H](CC(N)=O)C(=O)N[C@@H](Cc1c[nH]c2ccccc12)C(=O)N[C@@H](CC(C)C)C(=O)N[C@H](C(=O)N[C@@H](CCC(N)=O)C(=O)N[C@H](C(=O)N[C@@H](CCCCN)C(=O)N[C@H](C(=O)N[C@H](C(=O)N[C@@H](CC(=O)O)C(=O)O)[C@@H](C)O)[C@@H](C)CC)[C@@H](C)O)[C@@H](C)CC | Gastric inhibitory polypeptide receptor (GIPR, Homo sapiens, UniProt P48546) | reporter gene, agonist, luciferase |  | EC50 | > 1000 nM |
| CCC[C@H](CNC)NC[C@@H](CCC)NCCC1CC2CCC1C2 (some centres unmarked) | OPRD1 | cell-free assay |  | IC50 | > 10 µM |
| CC(C)(C)[C@H](NC(=O)[C@H](CCCNC(=N)N)NC(=O)Cc1ccc(CNC(=N)N)cc1)C(=O)N[C@@H](CCONC(=N)N)C(=O)NCc1ccc(C(=N)N)cc1 | PLG trypsin-like site | enzyme activity, inhibitor | pH 8 | Ki | 3.1 µM |
| On1ccc2ccccc2c1=S | Carbonic anhydrase 2 (CA2, Homo sapiens, UniProt P00918) | enzyme activity, inhibitor, absorbance | pH 8 | Ki | 15 µM |
| Cn1cc(-c2cccc(N3CCc4c(sc5c4CC(C)(C)C5)C3=O)c2CO)cc(Nc2ccncn2)c1=O | Receptor tyrosine-protein kinase erbB-2 (ERBB2, Homo sapiens, UniProt P04626) | enzyme activity, inhibitor, FRET |  | Ki | 1.75 µM |
| Cc1cc(/C=C/C#N)cc(C)c1Nc1ccnc(Nc2ccc(C#N)cc2)n1 | gag-pol reverse transcriptase | binding, SPR |  | Kd | 2530 nM |
| CNC[C@@H](Cc1ccc(O)cc1)N1CCN(CC2CCCCCC2)[C@@H](C(C)C)C1 | OPRD1 | cell-free assay |  | IC50 | > 10 µM |
| Cc1cc(O)cc(C)c1C[C@H](N)C(=O)N[C@H](C)C(=O)NCC(=O)N[C@@H](Cc1ccc(Cl)cc1)C(=O)N(C)CCC[C@@]1(c2ccc(F)cc2)OCc2cc(C#N)ccc21 | ADRA2A | ligand displacement, radioligand |  | Ki | 4.7 µM |
| CS(=O)(=O)c1cccc(OCCCC(=O)N[C@H]2C[C@@H]3C[C@@H]3C2=O)c1 (relative stereo) | Transcriptional activator protein LasR (lasR, Pseudomonas aeruginosa, UniProt P25084, A127W/Y93F) | reporter gene, agonist |  | EC50 | 350 nM |
| CCC(C)[C@@H](CNC)N1CCN(CCC23CC4CC(CC(C4)C2)C3)[C@H](C(C)C)C1 (some centres unmarked) | OPRD1 | cell-free assay |  | IC50 | > 10 µM |
| C[C@H](N)Cn1ncc2ccc3c(c21)CCCO3 | ADRA2A | ligand displacement, radioligand |  | Ki | 6.26 µM |
| O=C(CCCOc1cccc(Br)c1)N[C@H]1C[C@@H]2C[C@@H]2C1=O (relative stereo) | Transcriptional activator protein LasR (lasR, Pseudomonas aeruginosa, UniProt P25084, A127W) | reporter gene, agonist |  | EC50 | 200 nM |
| CC(C)(C)[C@H](NC(=O)[C@H](CCONC(=N)N)NC(=O)Cc1ccc(CNC(=N)N)cc1)C(=O)N[C@@H](CCCCN)C(=O)NCc1ccc(C(=N)N)cc1 | PLG trypsin-like site | enzyme activity, inhibitor | pH 8 | Ki | 28 µM |
| Cc1cn([C@@H]2CC[C@H](OC(C(=O)O)C(=O)O)C2)c(=O)[nH]c1=O | gag-pol reverse transcriptase | enzyme activity, inhibitor |  | Ki | 6.6 µM |
